Here are results for 98 compounds from PubChem BioAssay AID504775 (Broad Institute, 2011).

In all, about 320,000 compounds went through this assay and about 310 (0.097%) were called active.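 The calls were made as follows: active = mean replicate activation of at least 60% and every replicate at or above 60%; inconclusive = mean or all-replicate condition met, but not both; inactive = mean below 60% and not all replicates reaching 60%.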 The sample as a whole holds a higher share of actives than the screen did.

A short description of this assay: activators of SR-BI mediated DiI-HDL uptake, primary screen, ldlA[mSR-BI] CHO cells, DiI fluorescence (AID 504775).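 Also: 0% = median plate neutral-control signal and 100% = twice that signal.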 Conditions: 3 h, at 12.5 µM, hits give high values, 100 = double the neutral-control signal. The essentials:
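Material: SR-BI-overexpressing, LDLR-lacking CHO cells; schedule: compound exposure 3 h, 37 °C; reagent: DiI-labelled HDL at 10 µg/mL final; technique: bottom-read fluorescence, 550/595 nm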
Take `COc1ccc(CCNC(=O)c2ccc(NC(=O)CC3SC(N4CCCCC4)=NC3=O)cc2)cc1OC` (stereo not drawn): the activation is -66.6% (inactive).

On to `CC(C)(C)C(=O)Nc1cccc(-c2ccc[nH]2)n1`, for which the activation was 5.41% (inactive). With `C1=C(N2CCOCC2)/C(=C/c2nc3ccccc3[nH]2)CC1`, the activation was 6.52% (inactive).

On to `CCOC(=O)c1c(C)[nH]c(C(=O)OCC(=O)N2CCCC2=O)c1C`, for which the activation was 24.7% (inactive). For `COc1ccc(C(C(=O)NC2CCCCC2)N(C(=O)c2snc(C(N)=O)c2N)c2ccccc2OC)cc1` (stereo not drawn), the activation is 13.6% (inactive). The result for `O=C1OC(Oc2ccc(Br)cc2)(c2ccccc2)c2ccccc21` (stereo not drawn) reads -0.981% (inactive); that for `O=C(C1=C(O)C(=O)N(Cc2ccccc2)C1c1cccnc1)c1ccco1` (stereo not drawn), 66.5% (active); that for `NC(=O)c1ncn([C@@H]2O[C@H](CNCc3cnc(N4CCOCC4)s3)[C@@H](O)[C@H]2O)n1`, -12% (inactive). Turning to `NC(=S)NN=C1CCCC(C(F)(F)F)C1` (stereo not drawn), the activation was -74% (inactive). Then `C/C(=N\Nc1ccccc1)c1cccs1`, with 13.7% (inactive). As to `CCCN(CCC)S(=O)(=O)c1cc2c(cc1Br)CCN2C(=O)CC`, the activation was -7.1% (inactive). Then `COc1ccc(NS(=O)(=O)c2ccc(N3CCOCC3)c(NC(=O)/C=C/C(=O)O)c2)cc1`, with 22.2% (inactive); and `O=c1nc(NO)ccn1C1CCCO1` (stereo not drawn), with 15.7% (inactive); and `CN1C(c2ccc(F)cc2)=CS/C1=C(/C#N)c1nnc2n1-c1ccccc1SC2`, with -32.2% (inactive). The result for `C[C@@H]1NS(=O)(=O)c2cc(Cl)ccc2O[C@@H]1c1ccccc1` reads -33.6% (inactive); that for `O=C(CCCCCCCC(=O)N1CCCCC1)N1CCCCC1`, 7.36% (inactive); that for `COc1ccc(/C=C2/CCCc3ccccc3C2=O)cc1`, -12.7% (inactive).

With `CC(C)=CCc1ccc(O)c(=O)cc1C(C)C`, the activation was -12.4% (inactive). On to `CCCCN1CC(CO)Oc2cccc(F)c2S1(=O)=O` (stereo not drawn), for which the activation is 10.7% (inactive). The result for `CC12CCCCC1=CC(=O)CC2` (stereo not drawn) reads 0.111% (inactive); that for `NC(=O)C1CCN(C(=O)c2cc(S(=O)(=O)N3CCN(c4ccccc4)CC3)ccc2Cl)CC1`, 3.45% (inactive).

`O=C1C2C3C=CC(C3)C2C(=O)N1c1ncc([N+](=O)[O-])s1` (stereo not drawn): the activation was 8.82% (inactive). With `Cc1nc(N)nc(Cl)c1CCC1OCCO1`, the activation is 19.5% (inactive).

Regarding `Nc1ccc2[nH]c(=S)sc2c1`, the activation is -5.72% (inactive).

`CCOC(=O)c1c(C)[nH]c(C(=O)OCC(=O)c2ccc(OC)cc2OC)c1C`: the activation was -45.7% (inactive). Turning to `CC(C)CN1CC(C)C(=O)N(c2ccccc2)C1=S` (stereo not drawn), the activation is 3.77% (inactive). Then `NC(=O)C1(Nc2ccc([N+](=O)[O-])cc2)CCCC1`, with -13.2% (inactive); and `CCOc1cc(C(=O)N(Cc2ccccc2)c2ccc(C)cc2)ccc1OCC(=O)N1CCOCC1`, with -5.71% (inactive). For `CN(C)CCNC(=O)c1ccc(Cl)c2cc3ccccc3nc12`, the activation is 8.43% (inactive). On to `CCCCNC1(C#N)CCN(Cc2ccccc2)CC1`, for which the activation is 2.1% (inactive).

Turning to `Nc1ccc2c(c1)C(O)c1ccc(Cl)cc1-2` (stereo not drawn), the activation was 14.5% (inactive). Then `O=C1/C(=C\c2ccc([N+](=O)[O-])cc2)CS(=O)(=O)C/C1=C/c1ccc([N+](=O)[O-])cc1`, with -17.7% (inactive); and `C(#CCN1CCOCC1)CCCN1CCOCC1`, with 16.4% (inactive); and `CC1=CC(C)(C)Nc2ccc(OC(=O)CN3C(=O)C4CCCCC4C3=O)cc21` (stereo not drawn), with 9.46% (inactive). Then `CN(C(=O)c1ccc(NC(=O)Cc2cccc(NC(=O)C3CCN(C(=O)c4ccccc4)CC3)c2)cc1)C1CC1`, with -15% (inactive). The result for `O=c1[nH]c(=S)[nH]c(O)c1/C=C1\C=Nc2ccccc21` reads 12.1% (inactive); that for `COc1ccc2c(c1)[C@H]1[C@H](CO2)[C@H](c2ccccc2)[C@]2(C)C(=O)Nc3cc(F)c(F)cc3C(=O)N12`, -10.6% (inactive); that for `S=C(Nc1ccccc1)Nc1ccc2ccccc2c1`, -9.12% (inactive).

On to `O=C1C(=O)N(c2ccccc2)C(c2ccccc2)C1c1ccccc1` (stereo not drawn), for which the activation was -3.47% (inactive). As for `Cc1cc([N+](=O)[O-])ccc1NS(=O)(=O)c1ccccc1`, the activation is 11.2% (inactive). Consider `COC[C@@H]1NS(=O)(=O)c2ccc(Br)cc2O[C@H]1c1ccccc1`, for which the activation is -5.43% (inactive). As to `CCC(c1nnnn1C1CCCC1)N1CCN(C(=O)c2ccco2)CC1` (stereo not drawn), the activation was 3.81% (inactive).

Take `CSCCC(NC(=O)COc1ccccc1)C(=O)N1CCN(c2cccc(C(F)(F)F)c2)CC1` (stereo not drawn): the activation was -13.3% (inactive). The result for `CC1=CC(=NNS(=O)(=O)c2ccc([N+](=O)[O-])cc2)CC(C)(C)C1` reads 27.7% (inactive); that for `CC(C)C(c1nnnn1CCc1ccccc1)N1CCN(C(=O)c2ccco2)CC1` (stereo not drawn), 424% (active). As to `COc1cccc(/C=N/Nc2ccc(S(=O)(=O)Nc3ccccc3C(=O)O)cc2[N+](=O)[O-])c1O`, the activation was 4.5% (inactive). In the case of `COc1cccc(-c2sc3ccc(OC)cc3c2-c2ccc(OCCN3CCCCC3)cc2)c1`, the activation is -2.84% (inactive). As for `Nc1ccc2c(c1)C(=Cc1cccnc1)c1ccccc1-2`, the activation is -10.7% (inactive). Then `O=c1oc2ccccc2c(=O)c2ccccc12`, with 23.4% (inactive); and `COc1cc(C(=O)CCc2ccc3c(c2)OCO3)cc(OC)c1OC`, with -43.2% (inactive); and `c1ccc(C(=NNc2nc3ccccc3s2)c2ccccn2)cc1`, with -40.5% (inactive).

Consider `CCOC(=O)[C@H]1[C@H]2COc3ccc(Cl)cc3[C@@H]2N2C(=O)c3cc(C)ccc3NC(=O)[C@@]12C`, for which the activation was 5.05% (inactive). With `COc1ccc(C(CNC(=O)c2cc(S(=O)(=O)Nc3cccc(C)c3)ccc2C)N2CCCC2)cc1` (stereo not drawn), the activation was 21% (inactive). The result for `C#CCOCCOCCOCCNc1nc(N2CCOCC2)nc(N2CCN(C(=O)[C@H](Cc3ccc(O)cc3)n3cc(CCO)nn3)CC2)n1` reads 15.4% (inactive); that for `COc1cc(C(=O)N2CCN(S(=O)(=O)c3ccc(C(C)C)cc3)CC2)ccc1OCC(=O)N1CCOCC1`, 10.9% (inactive); that for `CCC(CC)c1nnc(NC(=O)C2=COCCO2)s1`, 9.84% (inactive). Then `c1ccc2[nH]c(NCCN3CCOCC3)nc2c1`, with 62.8% (active); and `COC1=NC2=NCCN2C(OC)=N1`, with 7.98% (inactive); and `Cc1ccc2c(O)c(Cc3ccccc3)c(=O)[nH]c2n1`, with -7.66% (inactive). Regarding `COc1ccc(S(=O)(=O)N2CCC(C(=O)N3CCc4ccccc4C3)CC2)cc1OC`, the activation was 4.32% (inactive). `O=C(NCC(O)c1ccc([N+](=O)[O-])cc1)C1CCCCC1` (stereo not drawn): the activation is 2.53% (inactive). Then `O=S(=O)(Cc1ccc(Cl)cc1Cl)c1ccc(Cl)cc1`, with -15.8% (inactive); and `Cc1ccc(NC(=O)C(C)OC(=O)C2CC3CCCC(C2)C3=O)cc1S(=O)(=O)N1CCOCC1` (stereo not drawn), with -2.41% (inactive). For `O=C1NC(c2ccccc2)Cc2ccncc21` (stereo not drawn), the activation was 37.2% (inactive). As to `O=C(NNS(=O)(=O)c1ccc([N+](=O)[O-])cc1)C1CCCCC1`, the activation was 62.5% (active). In the case of `COc1ccc(CNC(=O)CN2C(=O)c3ccccc3S2(=O)=O)cc1`, the activation was 16.4% (inactive).

Regarding `COc1ccc(CNCCCNCc2ccc(OC)c(OC)c2)cc1OC`, the activation is 4.58% (inactive). For `CCOC(=O)C1CCCN(C(=O)C2CCN(S(=O)(=O)c3ccc(Cl)c(C(F)(F)F)c3)CC2)C1` (stereo not drawn), the activation is 22.7% (inactive). On to `CC(=NNC(=S)N1CCCCCC1)c1ccccn1`, for which the activation is -22.4% (inactive). Then `C/C(=N\Nc1ccc(Cl)nn1)c1ccccc1O`, with 7.73% (inactive); and `CC(C)[C@@H](C(=O)OCC(=O)c1ccc2c(c1)NC(=O)CO2)N1C(=O)c2ccccc2C1=O`, with 1.12% (inactive). For the compound `O=C(NNC(=O)c1ccc2ccccc2c1)c1ccc(Cl)cc1`, the activation is 17.1% (inactive). For the compound `N=C1c2ccccc2-c2ccccc21`, the activation is 9.24% (inactive). As to `NNc1cccc(C=Cc2ccccc2)cc1=O`, the activation was -16.6% (inactive).

Consider `Cc1ccc(OCCNC(=O)c2cccc(S(=O)(=O)N3CCN(Cc4ccccc4)CC3)c2)cc1`, for which the activation is -20.6% (inactive). In the case of `CC1=CC(C)(C)Nc2ccc(OC(=O)C(Cc3ccccc3)N3C(=O)C4CCCCC4C3=O)cc21` (stereo not drawn), the activation was 62.9% (active). In the case of `Cc1csc(NC(=O)C2=COCCO2)n1`, the activation was 11% (inactive). Turning to `C=CCN1C=C(C(=O)c2ccccc2)C(=O)CC1`, the activation was 19.3% (inactive).

With `COc1ccc2nc(N3C(=O)C(O)=C(C(=O)c4ccco4)C3c3ccco3)sc2c1` (stereo not drawn), the activation was 2.11% (inactive).

`COc1ccc(CNC(=O)COC(=O)C2=Cc3ccccc3OC2)cc1`: the activation is 3.54% (inactive). Then `CCc1c(Nc2ccccc2C)nc(N)[nH]c1=O`, with -3.67% (inactive); and `CC(C)(C)OC(=O)N(Cc1ccccc1)Cc1ccc(OCc2cccc(NC(=O)c3ccccc3)c2)cc1`, with -30.4% (inactive); and `O=C(NCc1ccccc1)c1cccc(NC(=O)C2CCCCC2)c1`, with -0.488% (inactive). Then `C=CC(=O)Nc1ccc(Nc2ccnc(Nc3ccc(N4CCN(C)CC4)cc3)n2)cc1`, with -5.16% (inactive); and `C=CCOC(=O)N1CCC2CC1c1cc(-c3ccc(OC)cc3)ccc12` (stereo not drawn), with 4.14% (inactive); and `O=C(NCCc1ccccc1)c1cccc(NC(=O)c2ccccc2)c1`, with -9.83% (inactive). The result for `CCCCC(=O)NC(c1ccc(OC)c(OC)c1)c1ccc2cccnc2c1O` (stereo not drawn) reads -3.38% (inactive). For `Oc1cccc(CCc2ccccn2)c1`, the activation is 0.288% (inactive). Take `COc1ccc(C(CNC(=O)c2cccc(S(=O)(=O)Nc3ccc(Br)cc3)c2)N(C)C)cc1` (stereo not drawn): the activation is 24.3% (inactive). Then `COc1ccc(S(=O)(=O)N2CCc3ccccc32)cc1C(=O)Nc1cc(S(C)(=O)=O)ccc1Cl`, with -27.5% (inactive); and `O=C(NNC(=O)c1ccccc1O)c1ccccc1O`, with -124% (inactive). For `Cc1ccc(S(=O)(=O)N2CCC(C(=O)N3CCCCCCC3)CC2)cc1`, the activation is -7.71% (inactive). On to `O=S(=O)(O)c1cc2onnc2c2ccccc12`, for which the activation was 15.5% (inactive).

Consider `NC(=NC(=O)c1ccccc1)N1CCOCC1`, for which the activation is 1.4% (inactive).

Regarding `CN(C)C(=O)CCc1ccc2c3c([nH]c2c1)[C@]1(CCC2CCCC2)[C@@H](C(=O)N2CCOCC2)C[C@H](CC(=O)NCc2ccco2)C(=O)N1CC3`, the activation was 14.3% (inactive). Consider `O=C1CC(c2ccccc2)C(=O)N2C(=O)CC(c3ccccc3)C(=O)N12` (stereo not drawn), for which the activation was 16.5% (inactive). The result for `CCCCOC(=O)c1[nH]c(C)c(C(=O)OC)c1C` reads 176% (active); that for `COc1ccc(CCC(=O)Nc2ccc(Cl)c(S(=O)(=O)N3CCOCC3)c2)cc1OC`, -60.3% (inactive).
